Data on 38 compounds can be found in ChEMBL document CHEMBL1132155, “Endothelin antagonists: substituted mesitylcarboxamides with high potency and selectivity for ET(A) receptors” (J Med Chem, 1999).

Values after ≈ are worked out from the molar mass of the structure shown.

The target of data set [1] is T1, Endothelin-1 receptor (Homo sapiens) (UniProt P25101).
T1 sequence (whole entry): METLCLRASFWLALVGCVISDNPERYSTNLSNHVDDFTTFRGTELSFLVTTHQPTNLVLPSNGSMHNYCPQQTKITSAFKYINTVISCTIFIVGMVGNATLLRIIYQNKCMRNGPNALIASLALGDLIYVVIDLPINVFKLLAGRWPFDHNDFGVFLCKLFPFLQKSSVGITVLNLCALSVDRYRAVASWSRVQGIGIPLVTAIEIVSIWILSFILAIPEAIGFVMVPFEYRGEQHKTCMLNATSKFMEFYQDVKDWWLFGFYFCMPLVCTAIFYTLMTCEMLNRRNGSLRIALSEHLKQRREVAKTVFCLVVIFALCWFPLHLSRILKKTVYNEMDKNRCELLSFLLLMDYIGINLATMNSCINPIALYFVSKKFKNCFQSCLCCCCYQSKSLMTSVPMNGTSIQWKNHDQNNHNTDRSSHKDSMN
The experiment in a line: Competitive binding to Endothelin A receptor by displacement of [125I]ET1 (Relative IC50 was calculated as IC50 of compound/IC50 of TBC11251).

For data set [2], the target named is Endothelin receptor, ET-A/ET-B (Homo sapiens) (UniProt P24530+P25101). The experiment in a line: Compound was evaluated for the selectivity of ET-A receptors (ET-B IC50/ ET-A IC50). The class given is protein assay.
A short description of data set [3]: Compound was evaluated for the biological half-life when administered orally in Acute Pulmonary Hypertension Rat Model. Format: ADME, organism-based. Particulars: in vivo, po. Summed up:
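Adult Harlan Sprague–Dawley rats received 50 mg/kg by gavage in 0.5% high-viscosity carboxymethyl cellulose (5 mL/kg). Serial 200 μL tail-vein blood samples were taken at selected times into heparin-coated tubes. Red cells were removed by centrifugation and plasma stored at −80 °C. Plasma proteins were precipitated with acetonitrile before HPLC analysis; serum half-life was derived from these samples.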

A short description of data set [4]: Compound was evaluated for the aqueous solubility (AS) in mg/mL (Measured in 0.2 M phosphate buffer of pH 7.4). The class given is physicochemical. To be noted: read-out: AS. In a few lines:
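Solubility measured in 0.2 M phosphate buffer, pH 7.4. Where a preformed sodium salt was used, it was measured in saline (9 mg/mL).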

Chain of Endothelin receptor, ET-A/ET-B (Homo sapiens) (P24530 whole entry, looked up, one chain of several): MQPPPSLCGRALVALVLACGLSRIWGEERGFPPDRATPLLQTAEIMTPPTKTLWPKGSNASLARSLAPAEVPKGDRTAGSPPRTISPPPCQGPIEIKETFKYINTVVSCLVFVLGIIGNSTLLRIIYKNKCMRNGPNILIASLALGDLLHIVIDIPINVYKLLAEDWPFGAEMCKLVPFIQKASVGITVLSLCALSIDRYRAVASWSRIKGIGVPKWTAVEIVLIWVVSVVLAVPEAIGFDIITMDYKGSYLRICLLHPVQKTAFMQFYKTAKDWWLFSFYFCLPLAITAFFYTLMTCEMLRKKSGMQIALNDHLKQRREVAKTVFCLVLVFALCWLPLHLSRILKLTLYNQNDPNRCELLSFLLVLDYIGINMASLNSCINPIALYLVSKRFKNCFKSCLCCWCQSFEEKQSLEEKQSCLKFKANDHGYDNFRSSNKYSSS

On to `COCCOCCOCC(=O)Oc1c(C)cc(C)c(NC(=O)c2sccc2S(=O)(=O)Nc2onc(C)c2Cl)c1C`, for which the Relative ET-A IC50 in data set [1] is 0.5.
As for `CC(=O)Oc1c(C)cc(C)c(NC(=O)c2sccc2S(=O)(=O)Nc2onc(C)c2Cl)c1C`, in data set [2], the Selectivity turned out to be 6970. In addition, the Relative ET-A IC50 in data set [1] was 0.11.
Take `Cc1cc(C)c(NC(=O)c2sccc2S(=O)(=O)Nc2onc(C)c2C)c(C)c1CC#N`: in data set [3], the half-life is 1.8 h. For the same compound, in data set [4], the solubility is less than 10 mg/mL. The Selectivity in data set [2] is 14600. In addition, the Relative ET-A IC50 in data set [1] is 0.1.
In data set [2], `CCOC(=O)N(C(=O)c1sccc1S(=O)(=O)Nc1onc(C)c1Cl)c1c(C)cc(C)c(O)c1C` returned a Selectivity of 1530. Besides, the Relative ET-A IC50 in data set [1] was 5.56.
`Cc1cc(C)c(NC(=O)c2sccc2S(=O)(=O)Nc2onc(C)c2C)c(C)c1CO` showed a Selectivity in data set [2] of 30400. Also, the Relative ET-A IC50 in data set [1] is 0.07.
Regarding `Cc1cc(C)c(NC(=O)c2sccc2S(=O)(=O)Nc2noc(C)c2Cl)c(C)c1CC#N`, the half-life in data set [3] is 3.1 h. In data set [4], the solubility is 70 mg/mL (≈ 146 mM). In data set [2], this compound registered a Selectivity of 8550. The Relative ET-A IC50 in data set [1] was 0.06.
Compound `Cc1cc(C)c(CNC(=O)c2sccc2S(=O)(=O)Nc2onc(C)c2Cl)c(C)c1` gave a Selectivity in data set [2] of 0.004. In addition, the Relative ET-A IC50 in data set [1] was 1.15e+06.
In the case of `Cc1cc(C)c(N2CCCC2)c(C)c1NC(=O)c1sccc1S(=O)(=O)Nc1onc(C)c1Cl`, the Relative ET-A IC50 in data set [1] is 0.15.
Take `Cc1nc(C)c(NC(=O)c2sccc2S(=O)(=O)Nc2onc(C)c2Cl)c(C)n1`: in data set [2], the Selectivity came out at 9160. In addition, the Relative ET-A IC50 in data set [1] is 0.25.
In the same order, the values of `Cc1cc(C)c(CC(=O)c2sccc2S(=O)(=O)Nc2onc(C)c2Cl)c(C)c1` are 9390 and 0.24.
Taken in the same sequence, the figures for `Cc1cc(C)c(CNC(=O)c2sccc2S(=O)(=O)Nc2onc(C)c2Cl)c(C)c1CC#N` were 95 and 56.4.
In turn, `Cc1cc(C)c(N(C)C)c(C)c1NC(=O)c1sccc1S(=O)(=O)Nc1onc(C)c1Cl` showed a half-life in data set [3] of 1 h. Further, in data set [4], the solubility stood at 50 mg/mL (≈ 104 mM). This compound came in with a Selectivity in data set [2] of 36600. The Relative ET-A IC50 in data set [1] is 0.07.
In data set [3], `COc1c(C)cc(C)c(CC(=O)c2sccc2S(=O)(=O)Nc2onc(C)c2Cl)c1C` gave a half-life of 3.86 h. Moreover, the Selectivity in data set [2] amounted to 7640. For the same compound, the Relative ET-A IC50 in data set [1] was 0.13.
On to `COc1cc(C#N)c(NC(=O)c2sccc2S(=O)(=O)Nc2onc(C)c2Cl)c(OC)c1OC`, for which, in data set [3], the half-life was less than 1 h. For the same compound, the solubility in data set [4] is 43 mg/mL (≈ 83.8 mM). Besides, in data set [2], the Selectivity came to 29200. In data set [1], the Relative ET-A IC50 is 0.01.
Take `COC(=O)c1cc(C)cc(C)c1NC(=O)c1sccc1S(=O)(=O)Nc1onc(C)c1Cl`: in data set [2], the Selectivity was 36200. In addition, in data set [1], the Relative ET-A IC50 is 0.16.
In turn, `Cc1cc(C)c(NC(=O)c2sccc2S(=O)(=O)Nc2onc(C)c2Cl)c(C)c1CC(=O)O` returned a Selectivity in data set [2] of 59900. The Relative ET-A IC50 in data set [1] is 0.12.
Taken in the same sequence, the figures for `Cc1cc(C)c(NC(=O)c2sccc2S(=O)(=O)Nc2onc(C)c2Cl)c(C)c1COC(=S)N(C)C` were 16200 and 0.21.
In the same order, the values of `Cc1noc(NS(=O)(=O)c2ccsc2C(=O)Nc2c(C)c(CC#N)c(C)c(CC#N)c2C)c1Cl` are 3 and 3110.
On to `COc1c(C)cc(C)c(NC(=O)c2sccc2S(=O)(=O)Nc2onc(C)c2Cl)c1C`, for which, in data set [3], the half-life was 1.8 h. The solubility in data set [4] is less than 10 mg/mL. This compound gave a Selectivity in data set [2] of 56400. The Relative ET-A IC50 in data set [1] is 0.06.
On to `Cc1cc2c(cc1C(CCBr)C(=O)c1sccc1S(=O)(=O)Nc1onc(C)c1Cl)OCO2` (stereo not drawn), for which the Selectivity in data set [2] worked out at 59. Further, in data set [1], the Relative ET-A IC50 is 38.4.
Taken in the same sequence, the figures for `Cc1noc(NS(=O)(=O)c2ccsc2C(=O)Nc2c(C)c(C)c(C)c(C)c2C)c1Cl` were 1080 and 1.97.
Take `Cc1cc(C)c(NS(C)(=O)=O)c(C)c1NC(=O)c1sccc1S(=O)(=O)Nc1onc(C)c1Cl`: the half-life in data set [3] was 2.1 h. Besides, in data set [4], the solubility was less than 10 mg/mL. Further, in data set [2], the Selectivity came to 41700. Besides, the Relative ET-A IC50 in data set [1] was 0.11.
In data set [2], `Cc1cc(C)c(OC(=S)N(C)C)c(C)c1NC(=O)c1sccc1S(=O)(=O)Nc1onc(C)c1Cl` gave a Selectivity of 22600. The Relative ET-A IC50 in data set [1] was 0.09.
`Cc1cc(C)c(NC(=O)c2sccc2S(=O)(=O)Nc2onc(C)c2Cl)c(C)c1C#N` had a half-life in data set [3] of 1.8 h. Also, in data set [4], the solubility was found to be 37 mg/mL (≈ 79.6 mM). Also, in data set [2], the Selectivity was 37700. Moreover, the Relative ET-A IC50 in data set [1] was 0.1.
In data set [2], `CC(=O)OCc1c(C)cc(C)c(NC(=O)c2sccc2S(=O)(=O)Nc2onc(C)c2C)c1C` returned a Selectivity of 160000. For the same compound, in data set [1], the Relative ET-A IC50 was 0.06.
Taken in the same sequence, the figures for `CC(=O)OCc1c(C)cc(C)c(NC(=O)c2sccc2S(=O)(=O)Nc2noc(C)c2Cl)c1C` were 38400 and 0.03.
In data set [2], `Cc1cc(C)c(OCC(=O)O)c(C)c1NC(=O)c1sccc1S(=O)(=O)Nc1onc(C)c1Cl` came in with a Selectivity of 23000. Further, the Relative ET-A IC50 in data set [1] was 0.05.
As for `Cc1cc(C)c(C(=O)O)c(C)c1NC(=O)c1sccc1S(=O)(=O)Nc1onc(C)c1Cl`, in data set [1], the Relative ET-A IC50 was 0.79.
The compound `Cc1cc(C)c(NC(=O)c2sccc2S(=O)(=O)Nc2onc(C)c2Cl)c(C)c1` had a half-life in data set [3] of 2.5 h. For the same compound, the solubility in data set [4] was found to be 23 mg/mL (≈ 52.3 mM). Further, the Selectivity in data set [2] stood at 7050. Also, in data set [1], the Relative ET-A IC50 was 0.1.
With `Cc1cc(C)c(NC(=O)c2sccc2S(=O)(=O)Nc2noc(C)c2Cl)c(C)c1CO`, in data set [2], the Selectivity came out at 3500. The Relative ET-A IC50 in data set [1] is 0.06.
In the same order, the values of `COC(=O)c1c(C)cc(C)c(NC(=O)c2sccc2S(=O)(=O)Nc2onc(C)c2Cl)c1C` are 41900 and 0.21.
In the same order, the values of `Cc1cc(C)c(OCC2CC2)c(C)c1NC(=O)c1sccc1S(=O)(=O)Nc1onc(C)c1Cl` are 59400 and 0.07.
Consider `Cc1cc2c(cc1C(CC(=O)O)C(=O)c1sccc1S(=O)(=O)Nc1onc(C)c1Cl)OCO2` (stereo not drawn), for which the Relative ET-A IC50 in data set [1] was 5.36.
Same read-out and setting: next, `Cc1cc(C)c(NC(=O)c2sccc2S(=O)(=O)Nc2onc(C)c2Cl)c(C)c1CN(C)C`: 0.88.
On to `COC(=O)Cc1c(C)cc(C)c(NC(=O)c2sccc2S(=O)(=O)Nc2onc(C)c2Cl)c1C`, for which the Selectivity in data set [2] is 114000. For the same compound, the Relative ET-A IC50 in data set [1] is 0.07.
Compound `Cc1cc(C)c(OS(=O)(=O)N(C)C)c(C)c1NC(=O)c1sccc1S(=O)(=O)Nc1onc(C)c1Cl` had a Selectivity in data set [2] of 1630. For the same compound, the Relative ET-A IC50 in data set [1] was 2.3.
For `Cc1cc2c(cc1C(C)C(=O)c1sccc1S(=O)(=O)Nc1onc(C)c1Cl)OCO2` (stereo not drawn), the Relative ET-A IC50 in data set [1] was 5.63.
In turn, `Cc1cc(C)c(CC(=O)c2sccc2S(=O)(=O)Nc2onc(C)c2Cl)c(C)c1O` showed a half-life in data set [3] of 3.9 h. Besides, the Selectivity in data set [2] came out at 10800. The Relative ET-A IC50 in data set [1] is 0.08.

In general, half-life refers to the time needed for the level to fall by half in the phase considered. High values mean slow decline, low ones rapid decline.
